In ChEMBL document CHEMBL1671644, “Inhibition of human immunodeficiency virus type 1 infection by the candidate microbicide dapivirine, a nonnucleoside reverse transcriptase inhibitor” (Antimicrob Agents Chemother, 2009):
Calls of active or inactive are those of the source. No cut-off for these calls is given here.

How the values were obtained:
[1] = system: Human immunodeficiency virus 1; assay: Antiviral activity against HIV-1 Bal infected in 1 hr compound pretreated human ectocervical explant tissue assessed as inhibition of viral replication at 0.1 nM by RT-PCR; format: functional, organism-based
In short: (§1)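 Ectocervical explants were pretreated with drug for 1 h, then exposed to HIV-1BaL (two 50% tissue infectious doses, about 10^4 TCID50 on PM-1) for 2 h at 37°C with drug present. Explants were washed and cultured overnight, then cultured separately for 10 days. Tissue was proteinase K-digested and proviral LTR DNA measured by multiplex qPCR against β-actin (10 copies/10^5 cells sensitivity). Two donors, triplicate.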

[2] = Toxicity against human cervical tissue explants at 1 mM after 24 hrs by MTT assay; details: 1000 µM
In short: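 Uninfected ectocervical explants were exposed to drug for 2 or 24 h. Viability was measured by MTT reduction per milligram of tissue relative to unexposed explants, either immediately or after overnight culture. Three or four donors, triplicate.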

[3] = system: Human immunodeficiency virus 1; assay: Antiviral activity against HIV-1 Bal infected in human PM1 cells after 7 days by RT assay; format: functional, organism-based; details: Human immunodeficiency virus 1, Bal, PM1, 168 h
In short: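 PM-1 cells (4 x 10^4/well) were infected with HIV-1BaL or HIV-1RF (200 TCID50/ml) and cultured 7 days with drug. Replication was measured as reverse transcriptase in supernatant versus untreated wells. IC50 was obtained by nonlinear regression.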

[4] = Selectivity index, ratio of CC50 for human TZM-bl cells to IC50 for HIV-1 Bal; format: functional
In short: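 Selectivity index is CC50/IC50, using values determined in the same time period. CC50 was measured by MTT for TZM-bl and PM-1 cells and by trypan blue exclusion after 14 days for macrophages. Both were fitted by nonlinear regression.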

[5] = system: Human immunodeficiency virus 1; assay: Antiviral activity against HIV-1 Bal infected in human TZM-bl cells after 24 hrs by luciferase reporter gene assay in presence of 12.5% cervical mucus; format: functional, organism-based; details: Human immunodeficiency virus 1, Bal
In short: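 TZM-bl cells (5 x 10^4/well), cultured overnight, pretreated first with cervical mucus simulant (12.5% final) and then drug (1 h), then infected with HIV-1 BaL (200 TCID50/ml). After 24 h, cells lysed and luciferase read. IC50 versus drug-free control by nonlinear regression; effect of mucus tested by ANOVA with Bonferroni and t tests.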

[6] = system: Human immunodeficiency virus 1; assay: Antiviral activity against HIV-1 subtype CRF02_AG V022808 infected in human MT4 cells assessed as inhibition of viral replication relative to HIV-1 3B; format: functional
In short: (§2)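 MT-4 cells (3 x 10^4/well) infected with site-directed mutants or recombinant clinical isolates (200 TCID50/well) with drug, cultured 3 to 5 days. Viability read by MTT colorimetric antivirogram assay. IC50 by nonlinear regression; fold change = IC50 for the test isolate / IC50 for wild-type HIV-1 IIIB tested in parallel (mean or median).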

[7] = system: Human immunodeficiency virus 1; assay: Antiviral activity against HIV-1 subtype CRF02_AG V022826 infected in human MT4 cells assessed as inhibition of viral replication relative to HIV-1 3B; format: functional; in short: as §2
[8] = system: Human immunodeficiency virus 1; assay: Antiviral activity against HIV-1 subtype CRF01_AE V022821 infected in human MT4 cells assessed as inhibition of viral replication relative to HIV-1 3B; format: functional
In short: (§3)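 Recombinant clinical HIV-1 isolates (200 TCID50/well) were tested in MT-4 cells (3 x 10^4/well) over 3–5 days, with an MTT viability read-out. IC50 was fitted by nonlinear regression. Fold change is the isolate IC50 divided by the HIV-1IIIB IC50, tested in parallel.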

[9] = system: Human immunodeficiency virus 1; assay: Antiviral activity against HIV-1 subtype CRF01_AE V022822 infected in human MT4 cells assessed as inhibition of viral replication relative to HIV-1 3B; format: functional; in short: as §2
[10] = system: Human immunodeficiency virus 1; assay: Antiviral activity against HIV-1 subtype B V022809 infected in human MT4 cells assessed as inhibition of viral replication relative to HIV-1 3B; format: functional; in short: as §2
[11] = system: Human immunodeficiency virus 1; assay: Antiviral activity against HIV-1 subtype B V022811 infected in human MT4 cells assessed as inhibition of viral replication relative to HIV-1 3B; format: functional; in short: as §3
[12] = system: Human immunodeficiency virus 1; assay: Antiviral activity against HIV-1 subtype B V022812 harboring NNRTI V179I mutant infected in human MT4 cells assessed as inhibition of viral replication relative to HIV-1 3B; format: functional; in short: as §2
[13] = system: Human immunodeficiency virus 1; assay: Antiviral activity against HIV-1 subtype D V022818 infected in human MT4 cells assessed as inhibition of viral replication relative to HIV-1 3B; format: functional; in short: as §2
[14] = system: Human immunodeficiency virus 1; assay: Antiviral activity against HIV-1 subtype CRF05_DF V022824 harboring NNRTI V106I mutant infected in human MT4 cells assessed as inhibition of viral replication relative to HIV-1 3B; format: functional; in short: as §2
[15] = system: Human immunodeficiency virus 1; assay: Antiviral activity against HIV-1 subtype O V029524 harboring NNRTI A98G, V179E and Y181C mutant infected in human MT4 cells assessed as inhibition of viral replication relative to HIV-1 3B; format: functional; in short: as §2
[16] = system: Human immunodeficiency virus 1; assay: Antiviral activity against HIV-1 SM026 harboring NNTRI 103N and 181C mutant infected in human MT4 cells assessed as inhibition of viral replication relative to HIV-1 3B; format: functional; in short: as §2
[17] = system: Human immunodeficiency virus 1; assay: Antiviral activity against HIV-1 SM030 harboring NNTRI 100I mutant infected in human MT4 cells assessed as inhibition of viral replication relative to HIV-1 3B; format: functional; in short: as §2
[18] = system: Human immunodeficiency virus 1; assay: Antiviral activity against HIV-1 SM058 harboring NNTRI 227L and 106A mutant infected in human MT4 cells assessed as inhibition of viral replication relative to HIV-1 3B; format: functional; in short: as §2
[19] = system: Human immunodeficiency virus 1; assay: Antiviral activity against HIV-1 Bal infected in 1 hr compound pretreated human ectocervical explant tissue assessed as inhibition of viral replication by RT-PCR; format: functional, organism-based; in short: as §1
[20] = system: Human immunodeficiency virus 1; assay: Antiviral activity against HIV-1 Bal infected in 2 hrs 1000 nM compound pretreated human ectocervical explant tissue assessed as prolonged inhibition of viral infection post compound removal measured after 2 days post compound removal; format: functional
In short: (§4)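 Ectocervical explants were exposed to drug (0.01–10 µM) for 2 or 24 h at 37°C and washed. They received HIV-1BaL (2 h) on day 0, 2, 4 or 6 after drug removal, with no drug present. Read-outs at 10 days post-exposure: explant p24 ELISA, tissue proviral DNA by qPCR, and p24 in migratory cell–PM-1 cocultures. Three donors (2 h) or two donors (24 h), triplicate.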

[21] = system: Human immunodeficiency virus 1; assay: Antiviral activity against HIV-1 Bal infected in 2 hrs 10000 nM compound pretreated human ectocervical explant tissue assessed as prolonged inhibition of viral infection post compound removal measured after 4 days post compound removal; format: functional; in short: as §4
[22] = system: Human immunodeficiency virus 1; assay: Antiviral activity against HIV-1 Bal infected in 2 hrs 10000 nM compound pretreated human ectocervical explant tissue assessed as prolonged inhibition of viral infection post compound removal measured after 6 days post compound removal; format: functional; in short: as §4
[23] = system: Human immunodeficiency virus 1; assay: Antiviral activity against HIV-1 Bal infected in 24 hrs 100 to 1000 nM compound pretreated human ectocervical explant tissue assessed as prolonged inhibition of viral infection post compound removal measured after 2 days post compound removal; format: functional; in short: as §4
[24] = system: Human immunodeficiency virus 1; assay: Antiviral activity against HIV-1 3B infected in human TZM-bl cells after 24 hrs by luciferase reporter assay; details: Human immunodeficiency virus 1, 3B

Cc1cc(C)c(Nc2ccnc(Nc3ccc(C#N)cc3)n2)c(C)c1 [DAPIVIRINE]
inhibition [1]: Active
Activity [2]: Non-toxic
IC50 [3]: 6 nM
Selectivity Index [4]: 9273
IC50 [5]: 8.32 nM
IC90 [5]: 41.6 nM
Ratio IC50 [6]: 1
Ratio IC50 [7]: 1
Ratio IC50 [8]: 1.7
Ratio IC50 [9]: 0.9
Ratio IC50 [10]: 1.5
Ratio IC50 [11]: 3.1
Ratio IC50 [12]: 2
Ratio IC50 [13]: 1.4
Ratio IC50 [14]: 0.7
Ratio IC50 [15]: 150
Ratio IC50 [16]: 63
Ratio IC50 [17]: 18
Ratio IC50 [18]: 8
Activity [19]: Dose-dependent effect
IC50 ([19]; Human immunodeficiency virus 1, Bal): 0.2 nM
inhibition (INH) [20]: 90%
inhibition (INH) [21]: 90%
inhibition (INH) [22]: 80%
inhibition (INH) [23]: 90%
IC50 [24]: 1 nM
